The text below walks through data of article PMC9163588 (The Journal of Biological Chemistry, 2022).

For orientation: Kd means the equilibrium constant for the complex coming apart.

Changes are numbered by the printed parent chain.

In series [1] the target is T1, PhlH (Pseudomonas fluorescens, UniProt Q4JIX5, R124A).
T1 sequence (Q4JIX5 1-225 R124A): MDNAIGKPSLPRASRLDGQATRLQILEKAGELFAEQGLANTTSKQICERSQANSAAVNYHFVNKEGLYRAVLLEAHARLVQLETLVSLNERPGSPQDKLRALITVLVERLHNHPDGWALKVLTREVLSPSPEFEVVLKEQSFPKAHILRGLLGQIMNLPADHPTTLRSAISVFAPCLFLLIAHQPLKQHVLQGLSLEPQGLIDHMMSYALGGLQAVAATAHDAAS
Kind of series: isothermal titration calorimetry. Type of series: binding. Summed up: (§1)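 N-terminally His6-tagged full-length PhlH from P. fluorescens 2P24, with point mutants made by site-directed mutagenesis. Expressed in E. coli Rosetta (DE3) (0.2 mM IPTG, 16 °C, 20 h), then Ni-NTA and gel filtration. ITC at 25 °C in degassed 20 mM Tris-HCl pH 8.0, 100 mM NaCl, 0.5% DMSO. Cell held 0.05–0.1 mM protein; syringe held 0.5–1 mM test compound. First 0.4 µl injection discarded, then 19 × 2.0 µl injections at 2-min spacing. Dilution heats subtracted; one-site fit gave Kd.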
For orientation: Isothermal titration calorimetry measures the heat released or taken up as one component is titrated into another.

For series [2], the target named is T2, PhlH (Pseudomonas fluorescens, UniProt Q4JIX5, L186A).
T2 sequence (Q4JIX5 1-225 L186A): T1 sequence (Q4JIX5 1-225 R124A)
Put plainly: isothermal titration calorimetry. In kind it is binding. Summed up: as §1

The target in series [3] is T3, PhlH (Pseudomonas fluorescens, UniProt Q4JIX5, L85A).
T3 sequence (Q4JIX5 1-225 L85A): T1 sequence (Q4JIX5 1-225 R124A)
Kind of series: isothermal titration calorimetry. In kind it is binding. An outline of the steps: as §1

Series [4] deals with T4, PhlH (Pseudomonas fluorescens, UniProt Q4JIX5, F173A).
T4 sequence (Q4JIX5 1-225 F173A): T1 sequence (Q4JIX5 1-225 R124A)
Put plainly: isothermal titration calorimetry. In kind it is binding. Summed up:
as §1

Series [5] has as its target T5, PhlH (Pseudomonas fluorescens, UniProt Q4JIX5, H76A).
T5 sequence (Q4JIX5 1-225 H76A): T1 sequence (Q4JIX5 1-225 R124A)
Put plainly: isothermal titration calorimetry. Type of series: binding. Summed up:
as §1

Series [6] concerns the target T6, PhlH (Pseudomonas fluorescens, UniProt Q4JIX5, V190A).
T6 sequence (Q4JIX5 1-225 V190A): T1 sequence (Q4JIX5 1-225 R124A)
Put plainly: isothermal titration calorimetry. In kind it is binding. Summed up: as §1

The next series concerns the target T7, PhlH R124A (Pseudomonas fluorescens 2P24, UniProt Q4JIX5 1-225, R124A).
T7 sequence: T1 sequence (Q4JIX5 1-225 R124A) with R124A
Kind of series: EMSA. (In general: Mobility shift assays separate free from complexed probe on a gel.)

Regarding `CC(=O)c1c(O)cc(O)c(C(C)=O)c1O` [2,4-DAPG], the Kd on PhlH [1] was found to be 13.2 µM; on PhlH [2], 15.4 µM; on PhlH [3], 39 µM; on PhlH [4] it was 20.2 µM; at PhlH [5], 10.9 µM; at PhlH [6] it was 24.3 µM.

B1: F1 (phlG operator / upstream region) (dsDNA)
DNA 1: TAGTTCTAATTCAAATTTGACTTTTTATTT
DNA 2: AAATAAAAAGTCAAATTTGAATTAGAACTA
As for B1, in the series with PhlH R124A, the binding result is listed as “no binding”.
